Bioassay records from PubChem BioAssay.
Hits are enriched below; roughly 2.3% of the tested compounds scored in any of these assays.
bCat nuc transl – alters nuclear translocation of beta-catenin in HeLa cells; immunofluorescence imaging; nuclear translocation activity, % at 5 µM; 190,000 tested, 0.3% active;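 active = nuclear translocation activity above 50% at 5 µM, with a well cell count of 50 or more; inconclusive = wells under 50 cells across six images, flagged as toxic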;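 also: per-cell ratio of nuclear to cytoplasmic median beta-catenin stain intensity; plate controls were DMSO negative control for no effect and GSK-3 inhibitor IX positive control for full effect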
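Signal – beta-catenin immunofluorescence imaging with DAPI · Test system – human HeLa cell line · Dosing – 5 µM primary single dose, 0.1% DMSO, 0.02–20 µM confirmation series · Measure – % activation, nuclear-to-cytoplasmic median beta-catenin signal ratio per cell · Incubation – 24 h compound exposure at 37°C, 5% CO2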
MT stabilizer – stabilizes microtubules in HeLa cells; % tubulin-high responders, % at 10 µM; HeLa tubulin immunostaining HCS, 24 h; share of cells brighter than vehicle mean+2SD; AID 2205; 200,000 tested, 0.83% active;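 active = plate Z-score above 3 for both tubulin-high and condensed-nucleus cell shares, with cell loss under 80%, at 10 µM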;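 also: anti alpha tubulin signal scored within the nucleus-defined area of each cell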
Ins promoter up – MIN6 insulin promoter up-regulation; 190,000 tested, 0.3% active; z-score at 5 µM; AID 1625; MIN6 insulin promoter-GFP reporter, high-content imaging; hits give high values;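 active = z-score above 3 at 5 µM with at least 500 cells counted in the well; inconclusive = wells under 500 cells, flagged as cytotoxic or low count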
Dynein cargo inh – blocks dynein driven cargo transport along microtubules | z-score, hits read low | 3617.4 mouse cells, GR-EGFP nuclear translocation imaging; test concentration mostly 20 µM; stimulated with dexamethasone, 1 µM; hits give low values | 220,000 tested, 0.47% active;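 active = plate z-score of nuclear minus cytoplasmic receptor signal below a set negative limit, without overly bright fluorescence or cell loss, cut at about -3.5 in these data, passing the limit was not always enough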;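 also: z-score of nuclear minus cytoplasmic ring GR-EGFP intensity difference per well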
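Buffer or medium: tet-free medium with charcoal-stripped serum / Also added: dexamethasone agonist, 1.0 µM final, for 30 min / Timing: induction 48 h, compound 1 h, agonist 30 min / Measured by: high-content fluorescence imaging after fixation / Read-out: nuclear-to-cytoplasmic GR-EGFP distribution per well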
Autophagy HCS – alters autophagy in cells | MEF GFP-LC3 puncta imaging; test concentration mostly 10 µM | calls only at 10 µM (by protocol) | 190,000 tested, 0.98% active;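 active = percentage of spot-positive cells more than 3 SD above its plate mean, without a fluorescence outlier flag or 80% toxicity; inconclusive = no clear call, values can overlap the other calls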;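 also: spot-positive cell cutoff set from DMSO-treated cells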
Dynein inh conf – dynein cargo transport inhibition, confirmation; calls only at 20 µM; 1,000 tested, 69% active; 3617.4 GR-EGFP nuclear translocation imaging, dexamethasone-induced; shares compounds with Dynein cargo inh; AID 463116;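 active = inhibition of receptor movement into the nucleus at or above a set limit in both runs, with normal cell brightness and cell count; inconclusive = limit reached in only one run, brightness and count normal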;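 also: dexamethasone at 1 µM final in well for 30 min; nuclear minus cytoplasmic GR-EGFP mean intensity difference in channel 2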
Active calls of the source: *; i = inactive; ? = inconclusive; nt = not tested or not shown; + = active, no number.

SMILES | bCat nuc transl | MT stabilizer | Ins promoter up | Dynein cargo inh | Autophagy HCS | Dynein inh conf
COc1ccccc1N1C(=O)NC(=O)/C(=C\c2cnn(-c3ccccc3)c2)C1=O | -1 | 6 | 0.95 | 0.85 | i | nt
COc1cccc(N2C(=O)NC(=O)/C(=C/c3ccc4c(c3)Cc3ccccc3-4)C2=O)c1 | -8 | 1 | nt | -0.96 | i | nt
CN=C(SCC(=O)c1cccc(Cl)c1)c1c(O)n(C)c(=O)n(C)c1=O | 0 | nt | 0.6 | -0.46 | nt | nt
CCOc1ccc(N2C(=O)NC(=O)/C(=C\c3cc(OC)c(OC)cc3[N+](=O)[O-])C2=O)cc1 | 0 | 3 | 0.18 | -0.28 | i | nt
COc1cccc(N2C(=O)NC(=O)/C(=C/c3ccc([N+](=O)[O-])s3)C2=O)c1 | 2 | nt | 1.1 | -5.6* | nt | +
c1ccc(C2NCCc3[nH]cnc32)cc1 (stereo not drawn) | -1 | nt | 0.09 | -0.062 | nt | nt
COc1ccccc1N1C(=O)NC(=O)/C(=C/c2ccc([N+](=O)[O-])s2)C1=O | 0 | nt | -0.45 | -5.8* | nt | +
O=C(Nc1ccccc1)OC1CN=C(N[N+](=O)[O-])NC1 (stereo not drawn) | -1 | 2 | -0.11 | 1.5 | i | nt
COc1ccc(CN2C(=O)NC(=O)/C(=C/c3ccc([N+](=O)[O-])s3)C2=O)cc1 | -2 | nt | 0.18 | -4.3* | nt | +
COc1ccc(N2C(=O)NC(=O)/C(=C/c3ccc([N+](=O)[O-])s3)C2=O)cc1 | 0 | nt | -0.02 | -5.3* | nt | +
CCOc1ccc2oc(C(=O)NN3C(C)CCCC3C)c(C)c2c1 (stereo not drawn) | 0 | 5 | -0.1 | 0.056 | i | nt
CN(C)c1ccc(/C=C/C=C/c2sc3ccccc3[n+]2C)cc1 | 2 | nt | ? | -0.28 | nt | nt
CC(C)n1c(O)c(C2c3cc(Cl)ccc3Oc3[nH]c(=O)n(C(C)C)c(=O)c32)c(=O)[nH]c1=O (stereo not drawn) | 0 | nt | -0.15 | -5.3* | nt | +
COc1ccc(N2C(=O)NC(=O)/C(=C\c3ccc([N+](=O)[O-])s3)C2=O)cc1 | 1 | 4 | -0.32 | -7.1* | i | +
CC[n+]1c(/C=C/C=C/c2ccc(N(C)C)cc2)sc2ccccc21 | 2 | nt | ? | -3.7* | nt | +
